Measurements of several laboratories.
Compare with care: the assays were run in different laboratories.
FGFR3 G697C: Fibroblast growth factor receptor 3 (FGFR3, Homo sapiens, UniProt P22607, G697C)
FGFR3: Fibroblast growth factor receptor 3 (FGFR3, Homo sapiens, UniProt P22607)

| Structure (SMILES) | target | observed | mode | method | tested at | measurement | result |
| --- | --- | --- | --- | --- | --- | --- | --- |
| COc1ccnn2ncc(-c3ccnc(N(C)C)n3)c12 | FGFR3 G697C | binding | – | – | 1 µM | remaining binding | 100% |
| CCc1ccccc1C(=O)Nc1n[nH]c2c(C)c(F)c(C3C(C#N)=C(C)N(C)C(C)=C3C#N)cc12 | FGFR3 | cell-free assay | – | competition with immobilised ligand | 1 µM | remaining binding | 93% |
| Cc1ccc(C(=O)NCc2ccsc2)cc1C#Cc1cn(C(C)C)c2ncnc(N)c12 | FGFR3 | enzyme activity | inhibitor | – | 1 µM | activity vs control | 33% |
| O=C1NC(=O)c2cc(Nc3ccc(F)cc3)c(Nc3ccc(F)cc3)cc21 | FGFR3 | cell-free assay | – | – | 0.5 µM | remaining signal | 99.7% |
| COc1cc2ncnc(Nc3ccc(Oc4ccccc4)cc3C)c2cc1OC | FGFR3 | enzyme activity | inhibitor | – | 1 µM | inhibition | 5% |
| CCC(=O)N[C@H]1CC[C@@H](C(=O)N(C)c2ccc(-c3nc4ccccc4o3)cc2)C1 | FGFR3 | cell-free assay | – | competition with immobilised ligand | 1 µM | remaining binding | 98% |
| CSc1nc(C)c(-c2ccnc(Nc3ccc(N4CCOCC4)cc3)c2)[nH]1 | FGFR3 | cell-free assay | inhibitor | – | 10 µM | inhibition | 70.4% |
| Nc1ncnc2occ(-c3ccc(NC(=O)Nc4cc(C(F)(F)F)ccc4F)cc3)c12 | FGFR3 G697C | cell-free assay | – | – | 20 µM | remaining signal | 1.1% |
| Cc1ccc(C(=O)Nc2ccc(CN3CCN(C)CC3)c(C(F)(F)F)c2)cc1C#Cc1cnc2cccnn12 | FGFR3 G697C | cell-free assay | – | – | 23.5 nM | remaining signal | 63% |
| Cc1ccc(Nc2nccc(N(C)c3ccc4c(C)n(C)nc4c3)n2)cc1S(N)(=O)=O | FGFR3 | enzyme activity | inhibitor | – | 0.3 µM | inhibition | 66% |
| O=C(Nc1cnn(-c2csc(C(=O)NC3COC3)c2)c1)Nc1c(F)cccc1Cl | FGFR3 | enzyme activity | inhibitor | – | 5 µM | remaining activity | 92% |
| CN(C)c1ncnc(-c2ccc3nc(Nc4cc(CN5CCN(C(=O)CC(F)(F)F)CC5)ccn4)[nH]c3c2)c1Cl | FGFR3 | cell-free assay | – | competition with immobilised ligand | 1 µM | remaining binding | 100% |
| CNC(=O)c1cc(Oc2ccc(NC(=O)Nc3ccc(Cl)c(C(F)(F)F)c3)cc2)ccn1 | FGFR3 | enzyme activity | inhibitor | – | 0.3 µM | inhibition | 32% |
| CC(C)(C)c1nc2c(s1)c1nc(N)ncc1c1ccc(NS(=O)(=O)c3c(F)cccc3F)c(F)c12 | FGFR3 | enzyme activity | inhibitor | radiometric | 1 µM | remaining activity | 91% |
| CCCOc1ccc(OC)c(F)c1C(=O)c1ccc(C(=O)N[C@@H]2CNC[C@H]2NC(=O)c2ccc3[nH]ncc3c2)cc1 | FGFR3 | enzyme activity | inhibitor | – | 10 µM | remaining activity | 47% |
| CNC(=O)Nc1ccc2c(c1)[C@@]1(CC2)OC(=O)N(CC(=O)N(Cc2ccc(F)cc2)[C@@H](C)C(F)(F)F)C1=O | FGFR3 | cell-free assay | – | competition with immobilised ligand | 1 µM | remaining binding | 92% |
| CC/C(=N\NC(=O)NCc1cccc(O)c1)c1ccc(O)c(C)c1O | Fibroblast growth factor receptor 3 (FGFR3, Homo sapiens, UniProt P22607, K650M) | enzyme activity | inhibitor | – | 0.1 µM | inhibition | 4.2% |
| C[C@H]1CCN(c2nccc(-c3cnn4ncccc34)n2)C1 | FGFR3 G697C | binding | – | – | 1 µM | remaining binding | 83% |

| Structure (SMILES) | target | observed | mode | method | tested at | measurement | result |
| --- | --- | --- | --- | --- | --- | --- | --- |
| Cc1cnc(NC2CCOCC2)nc1-n1cnc(C(=O)NC(CN)c2cc(F)cc(Cl)c2)c1 (centres unmarked) | FGFR3 | enzyme activity | inhibitor | radiometric | 1 µM | remaining activity | 100% |
| N#CCCc1ccc2c(c1)-c1[nH]c3ccc([N+](=O)[O-])cc3c1CC(=O)N2 | FGFR3 | cell-free assay | – | – | 0.5 µM | remaining signal | 90.3% |
| CC(C)CC(=O)N1CCc2nc(-c3ccc(Br)cc3)nc(N(C)Cc3ccccc3)c2C1 | FGFR3 | cell-free assay | – | competition with immobilised ligand | 0.1 µM | remaining binding | 100% |
| CN(CCCC(F)(F)F)c1nccc(-c2cnn3ncccc23)n1 | FGFR3 G697C | binding | – | – | 1 µM | remaining binding | 86% |
| O=C(CSc1nc2nccnc2c(=O)n1CCc1ccccc1)Nc1nccs1 | FGFR3 | enzyme activity | inhibitor | – | 10 µM | inhibition | 8% |
| Cc1ccc(NC(=O)c2ccc(C)c(C(F)(F)F)c2)cc1C#Cc1nn(C2CCC(O)CC2)c2ncnc(N)c12 (centres unmarked) | FGFR3 | cell-free assay | – | – | 10 µM | remaining signal | 3% |
| O=C(Nc1cnn(-c2csc(C(=O)NC3COC3)c2)c1)Nc1ccccc1Cl | FGFR3 | enzyme activity | inhibitor | – | 5 µM | remaining activity | 97.8% |
| CO[C@@H](C)c1c(Nc2ccc([C@H](N(C)C(=O)C3CCS(=O)(=O)CC3)C(F)(F)F)cc2)cnc2cc(Cl)nn12 | FGFR3 G697C | cell-free assay | – | competition with immobilised ligand | 1 µM | remaining binding | 86% |
| CN(c1nccc(-c2cnn3ncccc23)n1)C1CC1 | FGFR3 G697C | binding | – | – | 1 µM | remaining binding | 100% |
| Cc1cc(C)c(-n2ccn3nc(-c4cccnc4)cc23)cc1NC(=O)c1cc(C#N)cc(S(F)(F)(F)(F)F)c1 | FGFR3 | cell-free assay | – | competition with immobilised ligand | 0.1 µM | remaining binding | 95.6% |
| COc1cc2nccc(Oc3ccc(NC(=O)c4c5n(n(-c6ccc(F)cc6)c4=O)CCCC5)cc3)c2cc1OC | FGFR3 | enzyme activity | inhibitor | – | 0.1 µM | inhibition | -4% |
| COc1cc2ncnc(Nc3ccc(Oc4ccccc4)c(C)c3C)c2cc1OC | FGFR3 | enzyme activity | inhibitor | – | 1 µM | inhibition | -2% |
| N[C@H]1CCN(c2nccc(-c3cnn4ncccc34)n2)C1 | FGFR3 | binding | – | – | 1 µM | remaining binding | 84% |
| CNCc1ccc(-c2cc(-c3nc(-c4ccc(S(=O)(=O)C(C)C)cc4)cnc3N)on2)cc1 | FGFR3 | enzyme activity | inhibitor | – | 2 µM | inhibition | 10% |
| Cc1ccc(NC(=O)c2ccc(CN3CCN(C)CC3)cc2)cc1Nc1nc(-c2cccnc2)cs1 | FGFR3 | cell-free assay | – | – | 0.5 µM | remaining signal | 94.3% |
| CCCCN(CCCC)C(=O)CN1C[C@H](c2cc(OC)c3c(c2)OCO3)[C@@H](C(=O)O)[C@@H]1CC(C)(C)CCC | FGFR3 | cell-free assay | – | competition with immobilised ligand | 1 µM | remaining binding | 100% |
| F[C@@H]1CCN(c2nccc(-c3cnn4ncccc34)n2)C1 | FGFR3 | binding | – | – | 1 µM | remaining binding | 100% |
